ChEMBL document CHEMBL1142554, “Lyngbyastatin 2 and norlyngbyastatin 2, analogues of dolastatin G and nordolastatin G from the marine cyanobacterium Lyngbya majuscula” (J Nat Prod, 1999)
In brackets after ≈: the same amount, converted by molar mass. Activity calls are given as the source filed them. No cut-off for these calls is given here. Starred links: 1 amine or outer side, 2 acyl side, 3 side chain; linkers in the order of their positions; H or OH if unused. Positions of bridges follow the written chain, without caps; N, C: chain ends. Non-standard residues stand in square brackets, D forms with d. Residues, ends and D or L forms follow the SMILES beside them. X1 = CC[C@H](CCC[C@@H](O)[C@@H](C)C(=O)O[C@H](C)[C@@H](C)C/C=C(C)/C(=C\C(=O)[*:1])OC)O[*:2]; X2 = CC[C@H](CCC[C@@H](O)[C@@H](C)C(=O)O[C@H](C)[C@@H](C)C/C=C(\C)C(=O)CC(=O)[*:1])O[*:2]; NMeI = CC[C@H](C)[C@H](NC)C(=O)O; NMeV = CN[C@H](C(=O)O)C(C)C; NMeS = CN[C@@H](CO)C(=O)O

Legend:
KB = experiment: Cytotoxicity against human KB cells; assay type: functional, cell-based
LoVo = experiment: Cytotoxicity against human LoVo cells; assay type: functional, cell-based
Mus musculus = species: Mus musculus; experiment: Toxicity in mouse; assay type: organism-based; settings: in vivo
MC-38 = experiment: Cytotoxicity against mouse C38 cells at 1.8 mg/kg by in vivo assay; assay type: functional, organism-based; set-up: dose 1.8 mg/kg
Procedure, shortened: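 In vivo mouse model bearing the murine colon adenocarcinoma C38, with compound dosed at 1.8 mg/kg or lower.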

[1] = Inhibition of microtubule assembly
[2] = Inhibition of microfilament assembly
[3] = biological target: T1, DNA topoisomerase 1 (Homo sapiens) (UniProt P11387); experiment: Inhibition of topoisomerase 1
T1 sequence (whole entry): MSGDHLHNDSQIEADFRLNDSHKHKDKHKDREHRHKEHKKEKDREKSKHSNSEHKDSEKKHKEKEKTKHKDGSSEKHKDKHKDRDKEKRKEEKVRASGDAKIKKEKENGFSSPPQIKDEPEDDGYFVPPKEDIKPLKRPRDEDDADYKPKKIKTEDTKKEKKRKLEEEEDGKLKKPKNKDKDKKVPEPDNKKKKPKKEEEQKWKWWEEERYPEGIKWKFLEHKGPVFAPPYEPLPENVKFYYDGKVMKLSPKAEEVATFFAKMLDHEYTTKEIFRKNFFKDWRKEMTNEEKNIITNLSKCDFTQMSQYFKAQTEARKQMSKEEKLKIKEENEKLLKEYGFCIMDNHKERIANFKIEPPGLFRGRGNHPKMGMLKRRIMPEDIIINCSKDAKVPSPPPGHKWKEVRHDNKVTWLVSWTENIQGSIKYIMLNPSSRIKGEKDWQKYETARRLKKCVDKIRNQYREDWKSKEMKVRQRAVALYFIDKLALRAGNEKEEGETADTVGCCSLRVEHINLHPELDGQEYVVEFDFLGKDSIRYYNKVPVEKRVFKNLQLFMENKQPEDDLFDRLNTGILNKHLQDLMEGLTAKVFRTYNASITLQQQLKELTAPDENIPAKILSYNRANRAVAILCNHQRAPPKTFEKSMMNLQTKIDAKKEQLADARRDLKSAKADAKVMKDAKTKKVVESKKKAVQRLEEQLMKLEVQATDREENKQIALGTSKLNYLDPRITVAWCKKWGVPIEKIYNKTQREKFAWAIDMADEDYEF

| SMILES | IC50 (KB) [µg/mL] | IC50 (LoVo) [µg/mL] | LD100 (Mus musculus) [mg/kg] | Activity (MC-38) | Activity [1] | Activity [2] | Activity [3] |
| --- | --- | --- | --- | --- | --- | --- | --- |
| CC[C@@H]1CCC[C@@H](O)[C@@H](C)C(=O)O[C@H](C)[C@@H](C)C/C=C(C)/C(OC)=C\C(=O)N(C)[C@@H]([C@@H](C)CC)C(=O)N(C)[C@@H](C(C)C)C(=O)N(C)[C@@H](COC)C(=O)N2CCC[C@H]2C(=O)N(C)[C@@H](C(C)C)C(=O)N2CCC[C@H]2C(=O)O1 [LYNGBYASTATIN 2] ([NMeI][NMeV][NMeS](Me)P[NMeV]P; linker N-C via X1) | 0.02 (≈ 0.0189 µM) | 0.014 (≈ 0.0132 µM) | 3 | inactive | inactive | inactive | inactive |
| CC[C@@H]1CCC[C@@H](O)[C@@H](C)C(=O)O[C@H](C)[C@@H](C)C/C=C(\C)C(=O)CC(=O)N(C)[C@@H]([C@@H](C)CC)C(=O)N(C)[C@@H](C(C)C)C(=O)N(C)[C@@H](COC)C(=O)N2CCC[C@H]2C(=O)N(C)[C@@H](C(C)C)C(=O)N2CCC[C@H]2C(=O)O1 [NORLYNGBYASTATIN 2] ([NMeI][NMeV][NMeS](Me)P[NMeV]P; linker N-C via X2) | 0.93 (≈ 0.89 µM) | 0.475 (≈ 0.454 µM) | – | – | inactive | inactive | inactive |
